In test [1] the test system is OVCAR-5. Put plainly: Antiproliferative activity against human OVCAR-5 cells assessed as cell growth inhibition measured after 3 days by cell viability assay. The test is classed as functional, cell-based. Particulars: OVCAR-5, 72 h.
Test [2] deals with A2780. Put plainly: Antiproliferative activity against human A2780 cells assessed as cell growth inhibition measured after 3 days by cell viability assay. The test is classed as functional, cell-based. The conditions noted are these: A2780, 72 h.
A further test concerns MIA PaCa-2. Description: Antiproliferative activity against human MIA PaCa-2 cells assessed as cell growth inhibition measured after 3 days by cell viability assay. In kind it is functional, cell-based. Particulars: MIA PaCa-2, 72 h.
For a further test, the system named is SF-268. Description: Antiproliferative activity against human SF-268 cells assessed as reduction in the net protein increase inhibition by SRB assay. The test is classed as functional. The conditions noted are these: pooled result: one value given for 6 cell lines, strains, targets or settings. (In general: In SRB staining, fixed cells bind dye roughly in proportion to their protein.)

In test [3] the target is Transcription factor p65 (Homo sapiens) (UniProt Q04206). Description: Covalent modification of RELA in human OVCAR-5 cells assessed as high molecular weight band formation incubated for 2 hrs by Western blot analysis. In kind it is cell-based. The conditions noted are these: filed as modulator. An outline of the steps:
(§1)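 Non-transformed immortalized fallopian tube epithelial FT282C11, MiaPaCa2 or OVCAR5 cells treated with or without compound; lysates analysed by western blot probed with RELA antibody for high molecular weight bands.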

The target is the same in test [4]. Put plainly: Covalent modification of RELA in human OVCAR-5 cells assessed as high molecular weight band formation at 10 uM incubated for 2 hrs by Western blot analysis. In kind it is cell-based. Particulars: filed as modulator. The essentials:
as §1

The target is the same in test [5]. Put plainly: Covalent modification of RELA in human MIA PaCa-2 cells assessed as high molecular weight band formation at 10 uM incubated for 2 hrs by Western blot analysis. In kind it is cell-based. The conditions noted are these: filed as modulator. An outline of the steps:
as §1
On the technique in general: Immunoblotting shows a protein as a band on a membrane.

The target is the same in test [6]. Put plainly: Covalent modification of RELA in human FT282C11 cells assessed as high molecular weight band formation at 10 uM incubated for 2 hrs by Western blot analysis. The test is classed as cell-based. The conditions noted are these: filed as modulator. The essentials:
as §1

Test [7] has the same target. Put plainly: Covalent modification of RELA in TNF-alpha induced human OVCAR-5 cells assessed as inhibition of phosphorylation of IkappaB-alpha at 10 uM pretreated for 2 hrs followed by TNF-alpha stimulation for 10 mins by Western blot analysis. The conditions noted are these: filed as modulator. In kind it is cell-based. An outline of the steps:
(§2)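 Two sets of OVCAR5 cells treated with DMSO or compound; one set stimulated with TNFα, the other left unstimulated as control; read-out by western blot.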

Test [8] shares this target. Description: Covalent modification of RELA in TNF-alpha induced human OVCAR-5 cells assessed as inhibition of nuclear localization of protein at 10 uM pretreated for 2 hrs followed by TNF-alpha stimulation for 10 mins by Western blot analysis. In kind it is cell-based. Particulars: filed as modulator. An outline of the steps:
as §2

The subject of test [9] is A2780. Put plainly: Inhibition of cell migration in human A2780 cells at 500 nM measured up to 48 hrs by wound healing scratch assay. In kind it is functional. Also on record: scale not given: the % may be the effect or the level left. An outline of the steps: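 Wound-healing scratch assay: A2780 cells treated with DMSO or 500nM compound, imaged at 0, 12, 24 and 48h; wound closure quantified relative to DMSO wells.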

For test [10], the system named is A2780. Description: Inhibition of colony formation in human A2780 cells measured every day up to 4 days by IncuCyte live-cell imaging assay. Particulars: DDE = dose-dependent effect. The test is classed as functional, cell-based. The essentials: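 A2780 ovarian cancer cells sparsely plated and grown with or without compound for 4 days under continuous Incucyte S3 live-cell imaging; colonies quantified against DMSO-treated wells at several time points.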

The subject of test [11] is OVCAR-5. Description: Antiproliferative activity against human OVCAR-5 cells assessed as cell growth inhibition at 1.11 to 10 uM incubated for 6 hrs followed by compound removal and measured up to 72 hrs by IncuCyte live-cell imaging assay. The test is classed as functional, cell-based.
The target in test [12] is T1, Inhibitor of nuclear factor kappa-B kinase subunit beta (Homo sapiens) (UniProt O14920).
T1 sequence (whole entry): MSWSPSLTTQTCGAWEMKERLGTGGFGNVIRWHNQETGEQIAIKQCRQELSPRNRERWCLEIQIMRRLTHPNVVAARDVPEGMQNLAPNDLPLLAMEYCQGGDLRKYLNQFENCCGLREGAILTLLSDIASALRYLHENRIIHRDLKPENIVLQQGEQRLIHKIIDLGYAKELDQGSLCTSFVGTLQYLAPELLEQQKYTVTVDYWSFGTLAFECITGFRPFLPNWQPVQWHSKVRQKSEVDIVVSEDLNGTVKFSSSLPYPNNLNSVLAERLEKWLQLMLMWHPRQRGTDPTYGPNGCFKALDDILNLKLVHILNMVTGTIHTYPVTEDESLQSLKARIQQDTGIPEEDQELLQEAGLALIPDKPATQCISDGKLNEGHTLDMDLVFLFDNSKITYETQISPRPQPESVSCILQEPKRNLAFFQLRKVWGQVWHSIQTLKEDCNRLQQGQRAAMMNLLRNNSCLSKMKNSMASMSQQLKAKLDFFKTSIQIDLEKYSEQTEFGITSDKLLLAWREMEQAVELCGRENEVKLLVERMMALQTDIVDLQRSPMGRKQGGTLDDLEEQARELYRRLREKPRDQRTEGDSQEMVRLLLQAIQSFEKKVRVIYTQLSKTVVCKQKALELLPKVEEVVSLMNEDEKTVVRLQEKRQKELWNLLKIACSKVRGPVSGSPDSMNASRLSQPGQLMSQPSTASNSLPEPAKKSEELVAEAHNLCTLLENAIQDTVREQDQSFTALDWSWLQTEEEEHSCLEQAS
Description: Covalent modification of N-terminal hexa-his-tagged human recombinant IKKbeta assessed as high molecular weight band formation at 1:1 protein to compound concentration measured after 24 hrs by SDS-PAGE based silver staining analysis. Particulars: filed as modulator. The essentials: (§3)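 Recombinant RELA and/or IKKβ proteins incubated in vitro with compound at equimolar or 10x concentration; mixtures resolved by SDS-PAGE and silver stained to detect the recombinant proteins and high molecular weight bands.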

Test [13] concerns the target Transcription factor p65 (Homo sapiens) (UniProt Q04206). Description: Inhibition of TNF-alpha induced RELA in human A549 cells assessed as reduction in NFkappaB mediated gene expression pretreated for 2 hrs followed by TNF-alpha stimulation for 3 hrs by […]. The test is classed as cell-based. The conditions noted are these: filed as modulator, DDE = dose-dependent effect. The essentials: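 TNFα-induced NFκB reporter assay run as a dose-response with compound.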
(The colour change of resazurin is a common sign of viable cells or microbes.)

For another test, the system named is CCRF-CEM. Description: Antiproliferative activity against human CCRF-CEM cells assessed as cell growth inhibition by measuring reduction in net protein increase inhibition by SRB assay. The test is classed as functional. Particulars: pooled result: one value given for 6 cell lines, strains, targets or settings.
In test [14] the target is Transcription factor p65 (Homo sapiens) (UniProt Q04206). Description: Covalent modification of RELA in human OVCAR-5 cells assessed as increase in PARP cleavage at 10 uM incubated for 2 hrs by Western blot analysis. The test is classed as cell-based. Particulars: filed as modulator. The essentials:
(§4)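 Cancer cells treated with or without compound; lysates analysed by western blot for PARP cleavage.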

The species entered for the next test is Homo sapiens. Put plainly: Covalent modification of N-terminal hexa-his-tagged human recombinant IKKbeta/ N-terminus mouse recombinant RELA (1 to 325 residues) assessed as tertiary complex formation with RELA by measuring high molecular weight band formation at 1:1:1 protein/protein to compound concentration measured after 24 hrs by SDS-PAGE based silver staining analysis. Particulars: filed as modulator. An outline of the steps:
as §3

In test [15] the target is Transcription factor p65 (Homo sapiens) (UniProt Q04206). Description: Covalent modification of RELA in human MIA PaCa-2 cells assessed as increase in PARP cleavage at 10 uM incubated for 2 hrs by Western blot analysis. The conditions noted are these: filed as modulator. In kind it is cell-based. The essentials: as §4

The source made the active and inactive calls. No cut-off for these calls is given here.

The IC50 is the point on the concentration scale where inhibition reaches its midpoint. As usually defined, the GI50 is the concentration that inhibits growth by half.

Sequence of Transcription factor p65 (Homo sapiens) (Q04206 whole entry): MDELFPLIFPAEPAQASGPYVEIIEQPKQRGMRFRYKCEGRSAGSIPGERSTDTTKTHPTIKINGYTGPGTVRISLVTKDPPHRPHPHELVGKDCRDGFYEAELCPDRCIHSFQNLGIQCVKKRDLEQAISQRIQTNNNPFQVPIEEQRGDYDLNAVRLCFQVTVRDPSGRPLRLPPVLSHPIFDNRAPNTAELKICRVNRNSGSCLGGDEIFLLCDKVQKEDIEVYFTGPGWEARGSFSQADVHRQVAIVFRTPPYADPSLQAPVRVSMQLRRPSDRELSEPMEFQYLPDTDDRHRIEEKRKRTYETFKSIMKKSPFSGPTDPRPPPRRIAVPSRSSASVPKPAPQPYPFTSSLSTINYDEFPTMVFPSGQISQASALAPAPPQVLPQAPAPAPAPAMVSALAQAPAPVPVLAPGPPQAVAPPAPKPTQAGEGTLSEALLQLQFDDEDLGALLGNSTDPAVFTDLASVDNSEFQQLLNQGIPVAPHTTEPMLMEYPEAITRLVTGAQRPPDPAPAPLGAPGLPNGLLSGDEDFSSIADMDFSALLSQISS

Regarding `C=C1CC2(OC1=O)C(=O)N(CCCCCN1C(=O)C3(CC(=C)C(=O)O3)c3ccccc31)c1ccccc12` (stereo unspecified), the IC50 in the test on OVCAR-5 [1] was determined as 90 nM; with A2780 [2] it was 270 nM; in the test with MIA PaCa-2, 200 nM.

Take `C=C1CC2(OC1=O)C(=O)N(CCN1C(=O)C3(CC(=C)C(=O)O3)c3ccccc31)c1ccccc12` (stereo unspecified): the IC50 in the test on OVCAR-5 [1] turned out to be 320 nM; with A2780 [2] it was 390 nM.

For `C=C1CC2(OC1=O)C(=O)Nc1ccccc12` (stereo unspecified), the IC50 in the test with OVCAR-5 [1] is 3130 nM; with A2780 [2], 990 nM; with MIA PaCa-2 it was 2050 nM.

In the case of `C=C1CC2(OC1=O)C(=O)N(CCCCCCCCCCCCN1C(=O)C3(CC(=C)C(=O)O3)c3ccccc31)c1ccccc12` (stereo unspecified), the IC50 in the test on OVCAR-5 [1] is 420 nM; in the test on A2780 [2], 500 nM; in the test on MIA PaCa-2 it was 1500 nM.

In the case of `C=C1CC2(OC1=O)C(=O)N(CCCCCCCCN1C(=O)C3(CC(=C)C(=O)O3)c3ccccc31)c1ccccc12` (stereo unspecified), the IC50 in the test on OVCAR-5 [1] was found to be 390 nM; in the test on A2780 [2] it was 600 nM; in the test with MIA PaCa-2, 740 nM.

Take `C=C1CC2(OC1=O)C(=O)N(CCCCCCCCCN1C(=O)C3(CC(=C)C(=O)O3)c3ccccc31)c1ccccc12` (stereo unspecified): the IC50 with OVCAR-5 [1] stood at 480 nM; with A2780 [2] it was 1080 nM; in the test on MIA PaCa-2, 1220 nM.

As for `C=C1CC2(OC1=O)C(=O)N(CCCN1C(=O)C3(CC(=C)C(=O)O3)c3ccccc31)c1ccccc12` (stereo unspecified), the GI50 was determined as 1760 nM with SF-268 and 380 nM in the test on CCRF-CEM. The outcome in test [3], in test [4], in test [5], in test [6], in [7] and in test [8] was Active. Further, the result (in the test with OVCAR-5 [11]; in [12]; in test [14]; in the test listed under Homo sapiens; in [15]) was Active. The IC50 came to 90 nM with OVCAR-5 [1], 230 nM in the test on A2780 [2] and 130 nM in the test with MIA PaCa-2. The Activity with A2780 [9] came out at 50%. The inhibition entry (with A2780 [10]; in test [13]) was “Dde” each time.

As to `C=C1CC2(OC1=O)C(=O)N(CCCCCCCCCCCN1C(=O)C3(CC(=C)C(=O)O3)c3ccccc31)c1ccccc12` (stereo unspecified), the IC50 in the test with OVCAR-5 [1] came out at 830 nM; with A2780 [2], 770 nM; in the test with MIA PaCa-2, 2030 nM.

With `C=C1CC2(OC1=O)C(=O)N(Cc1ccc(CN3C(=O)C4(CC(=C)C(=O)O4)c4ccccc43)cc1)c1ccccc12` (stereo unspecified), the IC50 in the test with OVCAR-5 [1] was 180 nM; with A2780 [2], 310 nM; with MIA PaCa-2, 270 nM.

Take `C=C1CC2(OC1=O)C(=O)N(CCCCN1C(=O)C3(CC(=C)C(=O)O3)c3ccccc31)c1ccccc12` (stereo unspecified): the concentration for half-maximal inhibition (IC50) in the test with OVCAR-5 [1] was found to be 150 nM; with A2780 [2], 360 nM.

As for `C=C1CC2(OC1=O)C(=O)N(CCCCCCN1C(=O)C3(CC(=C)C(=O)O3)c3ccccc31)c1ccccc12` (stereo unspecified), the results for the IC50 with OVCAR-5 [1], in the test on A2780 [2] and with MIA PaCa-2 were 300 nM, 410 nM and 230 nM, respectively.

For `C=C1CC2(OC1=O)C(=O)N(CCCCCCCN1C(=O)C3(CC(=C)C(=O)O3)c3ccccc31)c1ccccc12` (stereo unspecified), the figures for the IC50 in the test on OVCAR-5 [1], with A2780 [2] and in the test with MIA PaCa-2 were 340 nM, 410 nM and 260 nM, respectively.

On to `CC1CC2(OC1=O)C(=O)N(CCCCCCCN1C(=O)C3(CC(C)C(=O)O3)c3ccccc31)c1ccccc12` (stereo unspecified), for which the IC50 in the test with OVCAR-5 [1], in the test with A2780 [2] and in the test on MIA PaCa-2 was greater than 10000 nM throughout.

In the case of `C=C1CC2(OC1=O)C(=O)N(CCCCCCCCCCN1C(=O)C3(CC(=C)C(=O)O3)c3ccccc31)c1ccccc12` (stereo unspecified), the values for the IC50 in the test on OVCAR-5 [1], in the test with A2780 [2] and in the test on MIA PaCa-2 were 410 nM, 490 nM and 560 nM, respectively.
